G6PDH counter = L. mesenteroides G6PDH inhibitors, counter-screen for G6PDH-coupled screening assays, biochemical, Leuconostoc mesenteroides enzyme; glucose-6-phosphate dehydrogenase [Leuconostoc mesenteroides]; Purified L. mesenteroides G6PDH, diaphorase/resazurin coupled fluorescence, 45 min; inhibition, % at 5 µM; 200,000 tested, 0.12% active
WT yeast gro inh = growth inhibition of WT strain, primary screen, mitochondrial fusion inhibitor project, WT and mutant strains, chemical genetic. mitochondrial fusion phenotypic screen. 190,000 tested, 2.1% active. inhibition, % at 10 µM. AID 1362, 2008; in the data active = inhibition above about 58%; tested in S. cerevisiae
Diaphorase act = compounds boosting diaphorase resazurin reduction – biochemical, uHTS, resorufin fluorescence, counter-screen for diaphorase-coupled primary assays, primary screen. Diaphorase/resazurin coupled assay, 16 min; stronger effect = higher value; 1 = vehicle wells, 0 = NADH-free wells. activation factor at 20 µM. 190,000 tested, 0.005% active;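 active = diaphorase activity raised at least twofold by the compound at 20 µM; inactive = activation factor below 2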
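Material: Clostridium kluyveri diaphorase, purified enzyme; Quantity: enzyme 0.07 U/mL final; Medium: HEPES pH 7.4 buffer with MgCl2 and Tween 20; Dosing: single compound dose of 20 µM, 1% DMSO final; Schedule: 16 min reaction at room temperature; Measured by: red resorufin fluorescence at 544/590 nm excitation/emission.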
Diaphorase inh = diaphorase inhibitors and chemical oxidizers, primary screen, counter-screen for diaphorase-coupled primary assays, biochemical, uHTS, resorufin fluorescence | diaphorase resazurin-to-resorufin fluorescence, NADH, 16 min; bacterial (C. kluyveri) enzyme, not human | inhibition, % at 20 µM | 190,000 tested, 0.69% active | AID 1217, 2008;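 active = primary screen inhibition at 20 µM above a set limit, cut at about 50% in these data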;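 note: plate controls were DMSO with full reaction for no effect and wells lacking NADH for full effect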
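Test system: Clostridium kluyveri diaphorase enzyme / Quantity: diaphorase at 0.14 U/mL in enzyme working solution / Incubation: 16-min room-temperature incubation before reading / Benchmarks: NADH-free wells as positive control, DMSO-only neutral wells / Signal: resorufin fluorescence 544/590 nm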
Lmaj promast = Leishmania major promastigote growth inhibition, primary screen. Leishmania major promastigotes, resazurin fluorescence viability. inhibition, % at 10 µM. 200,000 tested, 9% active;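 note: promastigotes grown with compound for 44 hours at 28 °C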
Numbers without * were called inactive; . = no result given. The list is not random: actives were taken first. Their share in the collection is about 11%. Cut-off read from the data, not from the text of the source, unless noted: active = inhibition above about 50%; inactive = the rest.

SMILES | G6PDH counter | WT yeast gro inh | Diaphorase act | Diaphorase inh | Lmaj promast
COCC(C)OC(=O)C(C#N)c1nc2ccccc2nc1N1CCN(Cc2ccccc2)CC1 (stereo not drawn) | 6 | -8 | 0.9 | 7 | 67*
CN1CCC(C2(O)c3ccccc3CCc3ccccc32)CC1 | 13 | -5 | 1 | -2 | 5
COc1ccc(NS(=O)(=O)c2ccc(C(=O)N3CCN(Cc4ccccc4)CC3)cc2)cc1 | 2 | -6 | 1 | 4 | 24
CCCCN1C(=O)/C(=C2\SC(N3CCCCC3)=NC2=O)c2ccccc21 | -3 | 47 | 0.7 | 32 | 51*
O=C(CCCn1c(=O)[nH]c2cc(Cl)ccc2c1=O)NCCC1=CCCCC1 | 7 | -4 | 0.9 | 7 | -4
COc1ccc([N+](=O)[O-])cc1N(CC(=O)NCCC1=CCCCC1)S(C)(=O)=O | 0 | -7 | 1 | 1 | 71*
CN1CCN(/N=C/c2ccc(Cl)c(Cl)c2)CC1 | 2 | 7 | 0.9 | 9 | 97*
CN(C)CCn1c(=O)n(Cc2ccco2)c(=O)c2c3c(sc21)CCCCC3 | 3 | 13 | 0.9 | 14 | 88*
O=C(OC(C(=O)NCc1ccc2c(c1)OCO2)c1ccncc1)c1ccc(Cl)nc1 (stereo not drawn) | 0 | -1 | 1 | 4 | -5
COC(=O)c1cc2c(ccn2-c2ccc(F)cc2)n1Cc1ccc(OC)cc1 | 9 | -21 | 1 | 4 | 99*
COc1cccc(CNc2ccccc2O)c1OCc1ccccc1F | 24 | 38 | 0.8 | 22 | 62*
Cc1ccc(N=Cc2c(O)n(-c3ccc4c(c3)OCO4)c(=O)c3ccccc23)cc1 | 7 | 73* | 1 | 4 | 3
Cn1c(SCc2ccc([N+](=O)[O-])cc2)nc2c(c1=O)SCC2 | -4 | -4 | 0.9 | 8 | 13
CN1CCN(c2ccc(Cl)cc2NC(=O)c2ccc(S(=O)(=O)N(C)C)cc2)CC1 | -2 | 5 | 0.9 | 14 | 100*
Cc1ccc(Nc2nc(N)nc(CN3CCN(Cc4ccc5c(c4)OCO5)CC3)n2)cc1Cl | 7 | 29 | 0.8 | 15 | 70*
COc1cccc(C2CC(c3ccc(NS(C)(=O)=O)cc3)=NN2C(=O)c2ccccc2)c1OC (stereo not drawn) | 1 | 10 | 0.7 | 27 | 16
COc1ccc(OCCOCCN2CCc3ccccc3C2)cc1 | 1 | -8 | 0.9 | 12 | 93*
O=C(c1cc(-c2ccccc2)nc2ccccc12)N1CCCc2ccccc21 | 4 | 63* | 0.8 | 22 | 30
CC1CCc2c(C(=O)OCC(=O)Nc3cccc(S(=O)(=O)N4CCCCCC4)c3)csc2C1 (stereo not drawn) | -1 | 1 | 0.8 | 22 | 83*
O=C(COc1ccccc1)NC1CCCc2ccccc21 (stereo not drawn) | 7 | -10 | 0.9 | 9 | 51*
CCOC(=O)c1c(NC(=O)OC)sc(C(=O)N(CC)CC)c1C | -7 | 11 | 0.9 | 8 | 0
O=C1CCCc2oc3c(c21)CCCC3 | -2 | -5 | 0.8 | 16 | -3
CC(C)NC(=S)NC(=O)c1ccc(-c2ccccc2)cc1 | -20 | 67* | 0.9 | 11 | 1
Cc1ccc(OCC(=O)N(c2ccccn2)C2CCCCC2)c(C)c1 | -5 | 21 | 0.8 | 18 | 87*
CCOc1ccc2nc(NC(=O)C3CCN(S(=O)(=O)c4cnc[nH]4)CC3)sc2c1 | 7 | 1 | 0.8 | 19 | 2
SMILES | G6PDH counter | WT yeast gro inh | Diaphorase act | Diaphorase inh | Lmaj promast
CC(NC(=O)c1ccc(C23CC4CC(CC(C4)C2)C3)cc1)C(=O)O (stereo not drawn) | 5 | -5 | 1 | 3 | -4
CCOC(=O)Cn1c(C)cc(=O)c2cccc(C)c21 | -2 | 9 | 0.9 | 8 | 0
CCN(CC)CCNc1ncnc2c1[nH]c1ccc(OC)cc12 | . | -1 | . | . | 25
CCC(=O)c1ccc(OCC(=O)NCCc2ccccn2)cc1 | 2 | 21 | 1 | -4 | -4
CC(=O)Nc1ccc(N2C(C(C)=O)=NN(c3ccc(Cl)cc3)C2c2sccc2C)cc1 (stereo not drawn) | 4 | 26 | 1 | 4 | 21
Cc1ccc(S(=O)(=O)Oc2ccc(/C=C3/N=C(c4ccccc4)OC3=O)cc2)cc1 | -2 | 4 | 1 | 2 | 27
COc1cc(C(=O)N2CCN(C(=O)C3CC3)CC2)cc(OC)c1OC | 8 | -5 | 1 | 4 | -6
CC1=Nc2ccccc2/C1=C/c1c(N)n2c(S(=O)(=O)CC(C)C)nsc2nc1=O | 3 | 13 | 0.9 | 8 | -10
CSc1nsc(SCC(=O)Nc2nc3ccccc3s2)n1 | 6 | 12 | 0.8 | 16 | 63*
Cc1cccc(Nc2nnc(SCC(=O)Nc3cccc(S(=O)(=O)N4CCCCC4)c3)s2)c1 | -21 | 10 | 0.8 | 23 | 43
OCCCN1CCN(CCCOc2ccccc2-c2ccccc2)CC1 | 8 | 12 | 0.9 | 10 | 93*
CCN1CCN(CCOc2ccc(Br)cc2C)CC1 | 14 | 3 | 0.8 | 19 | 93*
O=C(NCCCN1CCOCC1)c1ccc(Sc2ccccc2Cl)c([N+](=O)[O-])c1 | -10 | 2 | 0.8 | 24 | 94*
COc1cc(CN2CCCC(CO)(Cc3ccccc3C)C2)cc2c1OCO2 (stereo not drawn) | 2 | 6 | 0.9 | 7 | 69*
O=C(COC(=O)c1ccc([N+](=O)[O-])s1)NC(c1ccccc1)c1ccccc1 | 0 | -11 | 0.8 | 21 | 67*
CSc1cccc(NC(=O)CN(Cc2ccc(Cl)cc2)S(C)(=O)=O)c1 | -3 | 8 | 0.8 | 18 | 20
Cc1ccc(Nc2nc(CSc3nnc(-c4ccc(F)cc4)n3C)cs2)cc1 | -1 | 32 | 0.8 | 17 | 81*
O=c1[nH]c(CSc2ncccn2)nc2c1cnn2-c1ccccc1 | 17 | 10 | 1.1 | -5 | 54*
O=C(Nc1c(F)cccc1F)c1cnc(N2CCN(c3ccccn3)CC2)c2ccccc12 | 6 | 19 | 0.8 | 16 | 79*
COc1ccc(Nc2ncnc3scc(-c4ccc(OC)cc4)c23)cc1 | 0 | 72* | 0.8 | 23 | 88*
Cc1ccccc1NS(=O)(=O)c1cc(C(=O)NCCSC2CCCCC2)ccc1C | -4 | -5 | 0.8 | 21 | 100*
O=C(CCN1CCCC1)Nc1ccc(Br)cc1 | -1 | -4 | 1 | 0 | -2
N#Cc1ccccc1S(=O)(=O)N1CCN(CC(O)c2ccccc2)CC1 (stereo not drawn) | 4 | 6 | 1 | 2 | -5
COc1ccccc1N1CCN(CCCOc2ccc(F)cc2)CC1 | 2 | 23 | 1 | 3 | 9

Bioassay records (PubChem)
